Experimental data from ChEMBL document CHEMBL1135602 (J Med Chem, 2002).
Calls of active or inactive are those of the source. No cut-off for these calls is given here.

Key:
BC = assay: Cytotoxicity against human breast cancer cells.; type: functional, cell-based
[1] = biological target: Bifunctional dihydrofolate reductase-thymidylate synthase (Plasmodium falciparum K1) (UniProt P13922); assay: (§1) Inhibition of the wild-type dihydrofolate reductase (DHFR) relative to Pyr.
In short: (§2)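 Assayed at 25 °C in 50 mM TES pH 7.0, 75 mM β-mercaptoethanol, 1 mg/mL BSA, with 100 µM H2folate and 100 µM NADPH. A340 was followed. Ki was derived from IC50 = Ki(1+[S]/Km), assuming competitive inhibition.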

[2] = biological target: Bifunctional dihydrofolate reductase-thymidylate synthase (Plasmodium falciparum K1, UniProt P13922); assay: Inhibition of the C59R+S108N mutant of dihydrofolate reductase (DHFR)
Chain of Bifunctional dihydrofolate reductase-thymidylate synthase (Plasmodium falciparum K1, UniProt P13922) (P13922 whole entry): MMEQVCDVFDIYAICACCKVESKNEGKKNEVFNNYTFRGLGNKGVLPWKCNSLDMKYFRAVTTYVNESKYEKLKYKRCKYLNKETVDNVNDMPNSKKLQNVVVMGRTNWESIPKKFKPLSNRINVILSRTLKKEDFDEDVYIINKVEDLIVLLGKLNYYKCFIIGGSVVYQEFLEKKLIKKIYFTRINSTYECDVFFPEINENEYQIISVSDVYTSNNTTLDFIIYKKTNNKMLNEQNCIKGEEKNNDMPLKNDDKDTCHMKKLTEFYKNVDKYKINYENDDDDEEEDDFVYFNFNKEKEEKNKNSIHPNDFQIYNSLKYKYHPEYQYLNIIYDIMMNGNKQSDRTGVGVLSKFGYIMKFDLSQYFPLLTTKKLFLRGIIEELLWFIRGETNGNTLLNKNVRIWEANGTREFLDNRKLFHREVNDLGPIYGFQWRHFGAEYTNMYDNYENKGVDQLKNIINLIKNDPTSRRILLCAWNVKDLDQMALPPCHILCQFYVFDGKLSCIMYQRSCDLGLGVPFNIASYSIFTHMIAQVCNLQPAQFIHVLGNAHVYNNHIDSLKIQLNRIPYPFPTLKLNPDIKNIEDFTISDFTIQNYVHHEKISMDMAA
In short: (§3)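 Assay at 25 °C: 50 mM TES pH 7.0, 75 mM β-mercaptoethanol, 1 mg/mL BSA, 100 µM H2folate and 100 µM NADPH. NADPH oxidation followed at 340 nm. Ki derived from IC50 as Ki(1+[S]/Km), assuming competitive inhibition.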

[3] = biological target: Bifunctional dihydrofolate reductase-thymidylate synthase (Plasmodium falciparum K1, UniProt P13922, S108N); assay: Inhibition of the S108N mutant of dihydrofolate reductase (DHFR); in short: as §3
Chain of Bifunctional dihydrofolate reductase-thymidylate synthase (Plasmodium falciparum K1, UniProt P13922, S108N) (P13922 whole entry, looked up, stated change not applied): as the sequence (P13922 whole entry) above

[4] = biological target: Bifunctional dihydrofolate reductase-thymidylate synthase (Plasmodium falciparum K1) (UniProt P13922); assay: Inhibition of the S108N mutant of dihydrofolate reductase (DHFR) relative to Pyr.; in short: as §2
KB = assay: Cytotoxicity against human epidermoid carcinoma KB cell.; type: functional, cell-based
Plasmodium falciparum [5] = assay: Relative antiplasmodial activity (IC50) compared to Pyr against Plasmodium falciparum K1CB1 DHFR double-mutant (C59R/S108N); type: functional
Plasmodium falciparum [6] = assay: In vitro relative antiplasmodial activity (IC50) compared to Pyr against Plasmodium falciparum TM4/8.2 wild-type; type: functional
Plasmodium falciparum [7] = assay: In vitro antiplasmodial activity (IC50) against Plasmodium falciparum wtTM4/8.2; type: functional, organism-based
Vero = assay: Cytotoxicity by the selective inhibition against African green monkey kidney […] (vero cells).; type: functional, cell-based; settings: Chlorocebus sabaeus
[8] = tested on: Bifunctional dihydrofolate reductase-thymidylate synthase (Plasmodium falciparum K1), P13922 [UNDEFINED MUTATION]; assay: Ratio of Inhibition of the S108N mutant of dihydrofolate reductase (DHFR) to inhibition of wild type dihydrofolate reductase.
Chain of Bifunctional dihydrofolate reductase-thymidylate synthase (Plasmodium falciparum K1), P13922 [UNDEFINED MUTATION] (P13922 whole entry, looked up, stated change not applied): as the sequence (P13922 whole entry) above

Plasmodium falciparum [9] = assay: IC50 ratio against Plasmodium falciparum K1CB1/TM4; type: functional
[10] = Safety ratio is cytotoxicity to BC cells/IC50 K1.; type: toxicity, cell-based; settings: human, BC cells (breast cancer); read-out: Safety ratio
In short: (§4)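 Ratio of the cytotoxicity IC50 (vero, KB or BC cells, Skehan protocol) to the antiplasmodial IC50 against K1CB1 (C59R+S108N DHFR). […] Label was added at 24 h and cultures ran a further 18-24 h. Final DMSO was 0.1%.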

[11] = Safety ratio is cytotoxicity to KB cells/IC50 K1.; type: toxicity, cell-based; settings: human, KB cells (epidermoid carcinoma); read-out: Safety ratio; in short: as §4
[12] = Safety ratio is cytotoxicity to KB cells/IC50 TM4.; type: toxicity, cell-based; settings: human, KB cells (epidermoid carcinoma); read-out: Safety ratio
In short: (§5)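 Ratio of the cytotoxicity IC50 (KB or BC cells, Skehan protocol) to the antiplasmodial IC50 against TM4/8.2 (wild-type DHFR). […] Label was added after 24 h and cultures ran a further 18-24 h.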

[13] = Safety ratio is cytotoxicity to vero cells/IC50 K1.; type: toxicity, cell-based; settings: monkey, read-out: Safety ratio; in short: as §4
Plasmodium falciparum [14] = assay: Safety ratio as cytotoxicity in vero cells relative to IC50 TM4; type: functional
[15] = tested on: Bifunctional dihydrofolate reductase-thymidylate synthase (Plasmodium falciparum K1), P13922 [UNDEFINED MUTATION]; assay: Ratio of Inhibition of the C59R+S108N mutant of dihydrofolate reductase (DHFR) to inhibition of wild type dihydrofolate reductase.
[16] = Safety ratio is cytotoxicity to BC cells/IC50 TM4.; type: toxicity, cell-based; settings: human, BC cells (breast cancer); read-out: Safety ratio; in short: as §5
[17] = biological target: Bifunctional dihydrofolate reductase-thymidylate synthase (Plasmodium falciparum K1) (UniProt P13922); assay: Inhibition of the C59R+S108N mutant of dihydrofolate reductase (DHFR) relative to Pyr.; in short: as §2
[18] = Safety ratio is cytotoxicity to vero cells/IC50 KI.; type: toxicity, cell-based; settings: monkey, read-out: Safety ratio
In short: (§6)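 Safety ratio is the mammalian-cell cytotoxicity IC50 (vero, KB or BC cells) divided by the antiplasmodial IC50 against P. falciparum K1CB1 (C59R+S108N DHFR). Parasites were grown in human erythrocytes (1.5% suspension, 1-2% parasitemia) at 37 °C, 3% CO2, with drug dilutions at 0.1% DMSO final. After 24 h, [3H]hypoxanthine was added for a further 18-24 h. IC50 came from sigmoidal incorporation curves.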

[19] = biological target: T1, Dihydrofolate reductase (Homo sapiens) (UniProt P00374); assay: Cytotoxicity by selective inhibition against human dihydrofolate reductase (DHFR);NA is no inhibition
T1 sequence (whole entry): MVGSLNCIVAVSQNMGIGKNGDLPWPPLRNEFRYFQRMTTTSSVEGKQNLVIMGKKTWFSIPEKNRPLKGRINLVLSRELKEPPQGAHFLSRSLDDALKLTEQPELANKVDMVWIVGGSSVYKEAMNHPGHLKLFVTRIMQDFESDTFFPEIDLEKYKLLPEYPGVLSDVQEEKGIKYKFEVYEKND

[20] = biological target: Bifunctional dihydrofolate reductase-thymidylate synthase (Plasmodium falciparum K1) (UniProt P13922); assay: Inhibition of S108N mutant dihydrofolate reductase (DHFR)relative to Tmp; in short: as §2
[21] = biological target: Bifunctional dihydrofolate reductase-thymidylate synthase (Plasmodium falciparum K1) (UniProt P13922); assay: Inhibition of the wild-type dihydrofolate reductase (DHFR) relative to Tmp; in short: as §2
[22] = biological target: Bifunctional dihydrofolate reductase-thymidylate synthase (Plasmodium falciparum K1) (UniProt P13922); assay: Inhibition of the C59R+S108N mutant of dihydrofolate reductase (DHFR)relative to Tmp; in short: as §2
[23] = Safety ratio is cytotoxicity to BC cells/IC50 K1; type: toxicity, cell-based; settings: human, BC cells (breast cancer); read-out: Safety ratio; in short: as §6
[24] = Safety ratio is cytotoxicity to KB cells/IC50 K1; type: toxicity, cell-based; settings: human, KB cells (epidermoid carcinoma); read-out: Safety ratio; in short: as §6
[25] = biological target: Bifunctional dihydrofolate reductase-thymidylate synthase (Plasmodium falciparum K1) (UniProt P13922); assay: Inhibition of Plasmodium falciparum wild-type dihydrofolate reductase (DHFR) relative to Pyrimethamine.
Dihydrofolate reductase = biological target: T2, Dihydrofolate reductase (Homo sapiens, UniProt P00374); assay: Cytotoxicity by selective inhibition against human dihydrofolate reductase (DHFR).
T2 sequence (P00374 whole entry): T1 sequence (whole entry)

[26] = biological target: Bifunctional dihydrofolate reductase-thymidylate synthase (Plasmodium falciparum K1) (UniProt P13922); assay: as §1; in short: as §2; remark: listed apart in the source

Chain of Bifunctional dihydrofolate reductase-thymidylate synthase (Plasmodium falciparum K1) (P13922 whole entry, looked up): as the sequence (P13922 whole entry) above

CCc1nc(N)nc(N)c1-c1ccccc1
IC50 (BC): > 500000 nM | Relative activity [1]: 3.8 | Ki [2]: 8.7 nM | Ki [3]: 4.5 nM | Relative activity [4]: 0.2 | IC50 (KB): > 500000 nM | Relative activity (Plasmodium falciparum [5]): 0.1 | Relative activity (Plasmodium falciparum [6]): 8.7 | IC50 (Plasmodium falciparum [7]): 700 nM | IC50 (Vero): 320000 nM | Ratio [8]: 2 | Ratio (Plasmodium falciparum [9]): 4.7 | selectivity ratio [10]: > 151 | selectivity ratio [11]: > 151 | selectivity ratio [12]: > 714 | selectivity ratio [13]: 96 | Safety ratio (Plasmodium falciparum [14]): 444 | Ratio [15]: 3.8 | selectivity ratio [16]: > 714

CCc1nc(N)nc(N)c1-c1ccc(C(C)(C)C)cc1
IC50 (BC): 56000 nM | Relative activity [1]: 1 | Ki [2]: 127 nM | Ki [3]: 66.2 nM | Relative activity [17]: 2.4 | Relative activity [4]: 2.3 | IC50 (KB): 87000 nM | Relative activity (Plasmodium falciparum [5]): 0.1 | Relative activity (Plasmodium falciparum [6]): 7.5 | IC50 (Plasmodium falciparum [7]): 600 nM | IC50 (Vero): 100000 nM | Ratio [8]: 110 | Ratio (Plasmodium falciparum [9]): 6.5 | selectivity ratio [10]: 14.4 | selectivity ratio [11]: 22 | selectivity ratio [12]: 145 | selectivity ratio [18]: 26 | Safety ratio (Plasmodium falciparum [14]): 172 | Ratio [15]: 212 | selectivity ratio [16]: 93.3

CCOc1cc(Cc2cnc(N)nc2N)ccc1OCc1cc(OC)c(OC)c(OC)c1
IC50 (BC): 139000 nM | NI [19]: inactive | IC50 (KB): 102000 nM | IC50 (Vero): 34000 nM

COc1cc(Cc2cnc(N)nc2N)ccc1OCCCc1ccccc1
IC50 (BC): 32000 nM | Relative activity [20]: 0.2 | Relative activity [21]: 0.2 | Ki [2]: 44.2 nM | Ki [3]: 26.6 nM | Relative activity [22]: 0.2 | IC50 (KB): 72000 nM | IC50 (Plasmodium falciparum [7]): 3000 nM | IC50 (Vero): 200000 nM | Ratio [8]: 14.8 | Ratio (Plasmodium falciparum [9]): 3.9 | selectivity ratio [23]: 2.7 | selectivity ratio [24]: 6 | selectivity ratio [12]: 24 | selectivity ratio [13]: 17 | Safety ratio (Plasmodium falciparum [14]): 67 | Ratio [15]: 24.5 | selectivity ratio [16]: 11

CCCOc1cc(Cc2cnc(N)nc2N)ccc1OCc1cc(OC)c(OC)c(OC)c1
IC50 (BC): 56000 nM | NI [19]: inactive | IC50 (KB): 180000 nM | IC50 (Vero): 13000 nM

COc1ccc(CCCc2nc(N)nc(N)c2-c2cccc(Cl)c2)cc1
IC50 (BC): > 500000 nM | Relative activity [25]: 3.7 | Ki [2]: 6 nM | Ki [3]: 4 nM | Ki (Dihydrofolate reductase): > 5000 nM | IC50 (KB): 15000 nM | IC50 (Plasmodium falciparum [7]): 400 nM | IC50 (Vero): 3000 nM | Ratio [8]: 1.8 | Ratio (Plasmodium falciparum [9]): 6.8 | Ratio [15]: 2.7

CCc1nc(N)nc(N)c1-c1ccc(Br)cc1
Relative activity [1]: 0.5 | Relative activity [26]: 1.1 | Ki [2]: 44.3 nM | Ki [3]: 31.5 nM | Relative activity [17]: 0.8 | Relative activity (Plasmodium falciparum [5]): 0.8 | Relative activity (Plasmodium falciparum [6]): 0.6 | IC50 (Plasmodium falciparum [7]): 50 nM | Ratio [8]: 105 | Ratio (Plasmodium falciparum [9]): 500 | Ratio [15]: 148

Nc1nc(N)c(-c2cccc(Cl)c2)c(CCOCCCOc2ccccc2)n1
IC50 (BC): 6100 nM | Relative activity [25]: 0.7 | Ki [2]: 1.9 nM | Ki [3]: 1.8 nM | IC50 (KB): 8100 nM | IC50 (Plasmodium falciparum [7]): 400 nM | IC50 (Vero): 15000 nM | Ratio [8]: 4.5 | Ratio (Plasmodium falciparum [9]): 8.3 | selectivity ratio [23]: 1.8 | selectivity ratio [11]: 2.5 | selectivity ratio [12]: 20 | selectivity ratio [13]: 4.5 | Safety ratio (Plasmodium falciparum [14]): 38 | Ratio [15]: 4.7 | selectivity ratio [16]: 15

Nc1nc(N)c(-c2ccccc2)c(CCCc2ccccc2)n1
IC50 (BC): > 500000 nM | Relative activity [25]: 0.9 | NI [19]: inactive | Ki [2]: 2.4 nM | Ki [3]: 0.9 nM | IC50 (KB): > 500000 nM | IC50 (Plasmodium falciparum [7]): 200 nM | IC50 (Vero): > 50000 nM | Ratio [8]: 1.8 | Ratio (Plasmodium falciparum [9]): 11.5 | selectivity ratio [10]: > 217 | selectivity ratio [11]: > 217 | selectivity ratio [12]: > 2500 | selectivity ratio [13]: > 22 | Safety ratio (Plasmodium falciparum [14]): >250 | Ratio [15]: 4.8 | selectivity ratio [16]: > 2500

CCc1nc(N)nc(N)c1-c1ccc(OC)cc1
Relative activity [1]: 1.5 | Ki [2]: 86 nM | Ki [3]: 39 nM | Relative activity [17]: 1.6 | Relative activity [4]: 1.4 | Relative activity (Plasmodium falciparum [5]): >0.8 | Relative activity (Plasmodium falciparum [6]): 3.8 | IC50 (Plasmodium falciparum [7]): 300 nM | Ratio [8]: 43.3 | Ratio (Plasmodium falciparum [9]): >84 | Ratio [15]: 95.6

CCc1nc(N)nc(N)c1-c1ccc(C)cc1
Relative activity [1]: 0.7 | Ki [2]: 14.7 nM | Ki [3]: 10.6 nM | Relative activity [17]: 0.3 | Relative activity [4]: 0.4 | Relative activity (Plasmodium falciparum [5]): 0.4 | Relative activity (Plasmodium falciparum [6]): 1.2 | IC50 (Plasmodium falciparum [7]): 100 nM | Ratio [8]: 26.5 | Ratio (Plasmodium falciparum [9]): 127 | Ratio [15]: 36.8

COc1cc(COc2cc(Cc3cnc(N)nc3N)ccc2OCc2ccccc2)cc(OC)c1OC
Relative activity [20]: 1.4 | Relative activity [21]: 1.2 | Ki [2]: 503 nM | Ki [3]: 180 nM | Relative activity [22]: 2.1 | IC50 (Plasmodium falciparum [7]): 19000 nM | Ratio [8]: 2.5 | Ratio (Plasmodium falciparum [9]): 0.9 | Ratio [15]: 41.5
